Laboratory results as given in ChEMBL document CHEMBL5661972, “In vitro biological activity of a novel small-molecule inhibitor of polo-like kinase 1” (Mol Cancer Ther, 2007).
pIC50: −log10 of the molar value.

Assays:
MES-SA [1] = experiment: Antiproliferative activity against human MES-SA cells assessed as inhibition of cell growth; format: functional, cell-based
Summary of the method: (§1)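 Cells grown 3 days in 96-well plates, seeded so vehicle controls stay in log growth (MES-SA/DX5 7,000, MES-SA 6,000, HDF 5,000 per well). Exposed to 3-fold dilutions, 30–0.00152 μmol/L, in medium with 5% FBS, 50 μg/mL gentamicin and 0.3% (v/v) DMSO. HDF medium was low-glucose DMEM; MES-SA lines used McCoy's 5A.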

NHDF [2] = experiment: Induction of cell cycle arrest in human HDF cells assessed as accumulation of cells at Sub-2N phase at 3 micromol/L incubated for 24 hrs by propidium iodide staining based flow cytometry analysis (reference value: 0.2 %); format: toxicity; conditions: 3 µM, dose 3 µmol/L
Summary of the method: (§2)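 Cells seeded in six-well plates at densities that keep them in log growth (HDF 120,000, 60,000 or 30,000; H460 100,000, 50,000 or 25,000 per well for 24, 48 or 72 h). Treated with 1 or 3 μmol/L. Floating and adherent cells collected, ethanol-fixed, permeabilized with Triton X-100 and stained with propidium iodide. DNA content read by flow cytometry as % singlet cells.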

NCI-H460 [3] = experiment: Induction of cell cycle arrest in human NCI-H460 cells assessed as accumulation of cells at >4N phase at 1 micromol/L incubated for 24 hrs by propidium iodide staining based flow cytometry analysis (reference value: 1.2 %); format: functional; conditions: dose 1 µmol/L, at 1 µM; summary of the method: as §2
[4] = Selectivity ratio of IC50 for cytotoxicity against human HDF cells to IC50 for antiproliferative activity against human RKO cells; format: toxicity, cell-based; conditions: HDF cells versus RKO cells, read-out: Ratio IC50
NCI-H460 [5] = experiment: Induction of cell cycle arrest in human NCI-H460 cells assessed as accumulation of cells at Sub-2N phase at 3 micromol/L incubated for 72 hrs by propidium iodide staining based flow cytometry analysis (reference value: 2.1 %); format: functional; conditions: dose 3 µmol/L, at 3 µM
NHDF [6] = experiment: Induction of cell cycle arrest in human HDF cells assessed as accumulation of cells at G1 phase at 1 micromol/L incubated for 24 hrs by propidium iodide staining based flow cytometry analysis (reference value: 57.0 %); format: toxicity; conditions: 1 µM, dose 1 µmol/L; summary of the method: as §2
NCI-H460 [7] = experiment: Induction of cell cycle arrest in human NCI-H460 cells assessed as accumulation of cells at G1 phase at 1 micromol/L incubated for 72 hrs by propidium iodide staining based flow cytometry analysis (reference value: 58.2 %); format: functional; conditions: dose 1 µmol/L, at 1 µM; summary of the method: as §2
NHDF [8] = experiment: Induction of cell cycle arrest in human HDF cells assessed as accumulation of cells at >4N phase at 3 micromol/L incubated for 72 hrs by propidium iodide staining based flow cytometry analysis (reference value: 1.4 %); format: toxicity; conditions: 3 µM, dose 3 µmol/L; summary of the method: as §2
NHDF [9] = experiment: Induction of cell cycle arrest in human HDF cells assessed as accumulation of cells at Sub-2N phase at 3 micromol/L incubated for 48 hrs by propidium iodide staining based flow cytometry analysis (reference value: 0.5 %); format: toxicity; conditions: 3 µM, dose 3 µmol/L; summary of the method: as §2
MES-SA [10] = experiment: Antiproliferative activity against DX5 resistant human MES-SA cells assessed as inhibition of cell growth; format: functional, cell-based; summary of the method: as §1
HeLa = experiment: Antiproliferative activity against human HeLa cells assessed as inhibition of cell growth; format: functional, cell-based
[11] = Selectivity ratio of IC50 for cytotoxicity against human HDF cells to IC50 for antiproliferative activity against human HCT-116 cells; format: toxicity, cell-based; conditions: HDF cells versus HCT-116 cells
NHDF [12] = experiment: Induction of cell cycle arrest in human HDF cells assessed as accumulation of cells at G1 phase at 1 micromol/L incubated for 48 hrs by propidium iodide staining based flow cytometry analysis (reference value: 72.8 %); format: toxicity; conditions: 1 µM, dose 1 µmol/L; summary of the method: as §2
NCI-H460 [13] = experiment: Induction of cell cycle arrest in human NCI-H460 cells assessed as accumulation of cells at G1 phase at 3 micromol/L incubated for 24 hrs by propidium iodide staining based flow cytometry analysis (reference value: 45.5 %); format: functional; conditions: dose 3 µmol/L, at 3 µM; summary of the method: as §2
NCI-H460 [14] = experiment: Induction of cell cycle arrest in human NCI-H460 cells assessed as accumulation of cells at S phase at 3 micromol/L incubated for 24 hrs by propidium iodide staining based flow cytometry analysis (reference value: 23.2 %); format: functional; conditions: dose 3 µmol/L, at 3 µM
[15] = target: Mitogen-activated protein kinase 14 (Homo sapiens, UniProt Q16539); experiment: Inhibition of p38alpha (unknown origin)
Sequence of Mitogen-activated protein kinase 14 (Q16539 whole entry): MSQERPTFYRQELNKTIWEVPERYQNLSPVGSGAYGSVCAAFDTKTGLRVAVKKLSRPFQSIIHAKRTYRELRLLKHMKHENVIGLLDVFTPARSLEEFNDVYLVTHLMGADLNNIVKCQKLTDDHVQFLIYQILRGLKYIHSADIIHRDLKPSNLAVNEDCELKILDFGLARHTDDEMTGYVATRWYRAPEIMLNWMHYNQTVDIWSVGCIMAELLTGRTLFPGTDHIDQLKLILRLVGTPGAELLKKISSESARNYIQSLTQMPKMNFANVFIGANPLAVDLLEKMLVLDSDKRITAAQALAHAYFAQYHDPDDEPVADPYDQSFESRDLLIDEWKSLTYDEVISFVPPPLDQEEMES

NCI-H460 [16] = experiment: Induction of cell cycle arrest in human NCI-H460 cells assessed as accumulation of cells at G2-M phase at 3 micromol/L incubated for 48 hrs by propidium iodide staining based flow cytometry analysis (reference value: 22.5 %); format: functional; conditions: dose 3 µmol/L, at 3 µM
NCI-H460 [17] = experiment: Induction of cell cycle arrest in human NCI-H460 cells assessed as accumulation of cells at G2-M phase at 1 micromol/L incubated for 72 hrs by propidium iodide staining based flow cytometry analysis (reference value: 18.2 %); format: functional; conditions: dose 1 µmol/L
NHDF [18] = experiment: Induction of cell cycle arrest in human HDF cells assessed as accumulation of cells at G2-M phase at 3 micromol/L incubated for 24 hrs by propidium iodide staining based flow cytometry analysis (reference value: 22.6 %); format: toxicity; conditions: 3 µM, dose 3 µmol/L; summary of the method: as §2
[19] = target: Vascular endothelial growth factor receptor 2 (Homo sapiens, UniProt P35968); experiment: Inhibition of VEGFR2 (unknown origin)
Sequence of Vascular endothelial growth factor receptor 2 (P35968 whole entry): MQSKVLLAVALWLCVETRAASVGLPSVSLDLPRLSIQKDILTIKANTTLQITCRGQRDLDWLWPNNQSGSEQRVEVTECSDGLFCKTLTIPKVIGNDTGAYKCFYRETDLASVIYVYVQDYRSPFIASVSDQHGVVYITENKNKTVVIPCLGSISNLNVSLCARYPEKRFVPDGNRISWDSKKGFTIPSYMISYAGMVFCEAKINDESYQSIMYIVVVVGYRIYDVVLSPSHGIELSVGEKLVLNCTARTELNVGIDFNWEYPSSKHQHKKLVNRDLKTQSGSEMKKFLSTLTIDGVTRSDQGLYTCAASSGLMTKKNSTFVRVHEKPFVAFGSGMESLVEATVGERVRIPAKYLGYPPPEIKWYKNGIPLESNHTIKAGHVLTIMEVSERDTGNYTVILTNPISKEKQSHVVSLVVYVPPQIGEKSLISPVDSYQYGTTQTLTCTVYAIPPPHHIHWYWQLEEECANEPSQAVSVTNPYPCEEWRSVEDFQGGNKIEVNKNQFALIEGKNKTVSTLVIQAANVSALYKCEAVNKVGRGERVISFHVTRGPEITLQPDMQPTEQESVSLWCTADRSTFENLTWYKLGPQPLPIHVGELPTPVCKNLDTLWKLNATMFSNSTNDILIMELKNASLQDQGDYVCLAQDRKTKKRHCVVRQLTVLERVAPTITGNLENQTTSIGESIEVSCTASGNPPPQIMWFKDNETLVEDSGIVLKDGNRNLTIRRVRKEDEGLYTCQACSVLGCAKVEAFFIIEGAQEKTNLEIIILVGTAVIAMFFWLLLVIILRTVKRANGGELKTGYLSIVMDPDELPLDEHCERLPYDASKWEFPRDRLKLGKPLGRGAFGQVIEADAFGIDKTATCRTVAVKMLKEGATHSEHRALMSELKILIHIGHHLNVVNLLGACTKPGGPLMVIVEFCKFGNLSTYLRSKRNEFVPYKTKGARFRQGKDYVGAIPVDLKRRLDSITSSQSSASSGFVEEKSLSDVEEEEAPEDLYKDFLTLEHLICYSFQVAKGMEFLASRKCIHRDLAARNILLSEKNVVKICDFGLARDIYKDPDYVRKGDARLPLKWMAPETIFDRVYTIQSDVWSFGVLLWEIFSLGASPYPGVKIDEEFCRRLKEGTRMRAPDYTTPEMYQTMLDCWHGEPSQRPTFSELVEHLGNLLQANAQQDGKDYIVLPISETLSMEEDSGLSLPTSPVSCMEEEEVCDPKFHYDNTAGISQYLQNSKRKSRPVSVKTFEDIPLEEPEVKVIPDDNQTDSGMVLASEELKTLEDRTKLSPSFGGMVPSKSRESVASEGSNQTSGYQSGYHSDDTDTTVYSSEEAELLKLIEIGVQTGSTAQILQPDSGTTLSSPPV

NHDF [20] = experiment: Induction of cell cycle arrest in human HDF cells assessed as accumulation of cells at Sub-2N phase at 1 micromol/L incubated for 24 hrs by propidium iodide staining based flow cytometry analysis (reference value: 0.2 %); format: toxicity; conditions: 1 µM, dose 1 µmol/L; summary of the method: as §2
BT-474 = experiment: Antiproliferative activity against human BT-474 cells assessed as inhibition of cell growth; format: functional, cell-based
NHDF [21] = experiment: Induction of cell cycle arrest in human HDF cells assessed as accumulation of cells at >4N phase at 1 micromol/L incubated for 48 hrs by propidium iodide staining based flow cytometry analysis (reference value: 3.0 %); format: toxicity; conditions: 1 µM, dose 1 µmol/L; summary of the method: as §2
NCI-H460 [22] = experiment: Induction of cell cycle arrest in human NCI-H460 cells assessed as accumulation of cells at >4N phase at 3 micromol/L incubated for 48 hrs by propidium iodide staining based flow cytometry analysis (reference value: 0.9 %); format: functional; conditions: dose 3 µmol/L, at 3 µM; summary of the method: as §2
Aurora kinase A = target: T1, Aurora kinase A (Homo sapiens, UniProt O14965); experiment: Inhibition of Aurora A (unknown origin)
T1 sequence (O14965 whole entry): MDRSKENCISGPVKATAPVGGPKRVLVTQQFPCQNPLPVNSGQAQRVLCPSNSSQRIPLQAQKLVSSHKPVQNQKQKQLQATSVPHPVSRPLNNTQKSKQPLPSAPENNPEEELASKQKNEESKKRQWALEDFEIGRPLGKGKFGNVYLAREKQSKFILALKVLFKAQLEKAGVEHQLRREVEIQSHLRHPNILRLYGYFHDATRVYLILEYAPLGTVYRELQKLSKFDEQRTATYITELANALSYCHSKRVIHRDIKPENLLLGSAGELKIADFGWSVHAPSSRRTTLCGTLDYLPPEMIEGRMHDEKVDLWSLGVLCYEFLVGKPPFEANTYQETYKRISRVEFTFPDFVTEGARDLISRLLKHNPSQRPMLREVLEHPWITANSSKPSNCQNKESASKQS

NHDF [23] = experiment: Induction of cell cycle arrest in human HDF cells assessed as accumulation of cells at S phase at 3 micromol/L incubated for 72 hrs by propidium iodide staining based flow cytometry analysis (reference value: 3.6 %); format: toxicity; conditions: 3 µM, dose 3 µmol/L; summary of the method: as §2

pIC50 (HeLa): 6.96 | pIC50 [15]: < 5.00 | pIC50 [19]: 6.44 | pIC50 (BT-474): 6.24 | pIC50 (Aurora kinase A): 5.32
SMILES: COc1cc2ncn(-c3cc(OCc4ccccc4C(F)(F)F)c(C(N)=O)s3)c2cc1OC [GW843682X]
pIC50 (MES-SA [1]): 6.68 | Activity (NHDF [2]): 0.2% | Activity (NCI-H460 [3]): 5.1% | selectivity ratio [4]: > 10 | Activity (NCI-H460 [5]): 30% | Activity (NHDF [6]): 54.2% | Activity (NCI-H460 [7]): 2.5% | Activity (NHDF [8]): 19.1% | Activity (NHDF [9]): 2.3% | pIC50 (MES-SA [10]): 6.68 | selectivity ratio [11]: 8.8 | Activity (NHDF [12]): 55.3% | Activity (NCI-H460 [13]): 7.8% | Activity (NCI-H460 [14]): 8.4% | Activity (NCI-H460 [16]): 14.4% | Activity (NCI-H460 [17]): 10.6% | Activity (NHDF [18]): 65.6% | Activity (NHDF [20]): 0.3% | Activity (NHDF [21]): 6.4% | Activity (NCI-H460 [22]): 35.9% | Activity (NHDF [23]): 8%
